From ChEMBL document CHEMBL4354879, “Bioisosteric Discovery of NPA101.3, a Second-Generation RET/VEGFR2 Inhibitor Optimized for Single-Agent Polypharmacology” (J Med Chem, 2020)
The source made the active and inactive calls. No cut-off for these calls is given here.

Legend:
[1] = target: T1, SHC-transforming protein 1 (Homo sapiens) (UniProt P29353); experiment: Effect on SHC phosphorylation in RET deficient human BCPAP cells at 1 to 100 nM measured after 2 hrs by western blot analysis; assay type: cell-based
T1 sequence (whole entry): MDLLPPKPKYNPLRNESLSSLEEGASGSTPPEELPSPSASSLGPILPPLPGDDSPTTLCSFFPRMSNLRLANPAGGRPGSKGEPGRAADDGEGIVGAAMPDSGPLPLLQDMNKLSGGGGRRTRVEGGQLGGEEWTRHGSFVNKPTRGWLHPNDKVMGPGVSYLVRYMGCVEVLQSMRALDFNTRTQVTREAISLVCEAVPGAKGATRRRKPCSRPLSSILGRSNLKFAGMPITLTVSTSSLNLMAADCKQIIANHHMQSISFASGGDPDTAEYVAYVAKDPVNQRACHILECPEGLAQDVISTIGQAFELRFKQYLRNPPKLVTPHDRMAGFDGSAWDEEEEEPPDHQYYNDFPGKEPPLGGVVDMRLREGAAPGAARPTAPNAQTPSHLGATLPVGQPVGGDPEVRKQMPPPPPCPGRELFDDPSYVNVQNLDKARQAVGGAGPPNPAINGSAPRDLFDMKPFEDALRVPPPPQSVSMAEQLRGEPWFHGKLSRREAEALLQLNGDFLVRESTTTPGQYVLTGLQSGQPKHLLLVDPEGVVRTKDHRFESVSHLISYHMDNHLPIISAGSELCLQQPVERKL

[2] = test system: GTPase HRas (Homo sapiens), P01112 [G12V]; experiment: Inhibition of HRAS G12V mutant (unknown origin) expressed in mouse NIH/3T3 cells assessed as reduction in cell proliferation up to 100 nM supplemented with fresh medium containing compound for every 2 to 3 days measured at 2 days interval during compound dosing; assay type: cell-based
Outline: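 NIH3T3 transformants seeded 10000/well in 2% calf serum; next day drug or vehicle added, medium changed every 2–3 days; cells counted every 2 days; IC50 from curve fit of last-day counts.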

[3] = Toxicity in BALB/c nu/nu mouse assessed as change in phosphorus level at 10 mg/kg, po administered daily for 7 days; assay type: organism-based; conditions: in vivo, 168 h
Homo sapiens [4] = species: Homo sapiens; experiment: Inhibition of CCDC6/RET isoform 9 (unknown origin) expressed in mouse NIH/3T3 cells assessed as reduction in RET phosphorylation at Y905 residue at 1 to 100 nM measured after 2 hrs by Western blot analysis; assay type: cell-based
Outline: (§1)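 Serum-starved RAT1 (RET point mutants) or NIH3T3 (RET rearrangements) cells expressing short RET-9 isoform, treated 2 h; 50 μg total lysate immunoblotted with anti-phospho-Y1062 and anti-phospho-Y905 RET antibodies, normalized to total RET; ECL detection. Compound from 50 mM DMSO stock diluted in growth medium.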

BaF3 = experiment: Cytotoxicity against mouse BAF3 cells assessed as reduction in cell proliferation supplemented with fresh medium containing compound for every 2 to 3 days and measured daily; assay type: cell-based
Outline: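 Ba/F3 cells (parental with IL-3 10 ng/mL; RET/C634R, RET/M918T, NCOA4-RET stable transfectants, RET-51 isoform) were seeded at 200000/well in 10% FCS. Drug or vehicle was added the day after plating, with medium changed every 2–3 days, and cells were counted daily. […] This was a single experiment in triplicate.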

[5] = Toxicity in BALB/c nu/nu mouse assessed as change in globulin level at 10 mg/kg, po administered daily for 7 days; assay type: organism-based; conditions: in vivo, 168 h
[6] = target: NT-3 growth factor receptor (Homo sapiens) (UniProt Q16288); experiment: Binding affinity to wild-type human partial length TRKC (Q531 to G825 residues) expressed in mammalian expression system at 100 nM by Kinomescan method relative to control
[7] = target: T1, SHC-transforming protein 1 (Homo sapiens); experiment: Effect on SHC phosphorylation in RET deficient human Calu1 cells at 1 to 100 nM measured after 2 hrs by western blot analysis
[8] = target: MAP kinase-interacting serine/threonine-protein kinase 2 (Homo sapiens) (UniProt Q9HBH9); experiment: Binding affinity to wild-type human partial length MKNK2 (G63 to S388 residues) expressed in mammalian expression system at 100 nM by Kinomescan method relative to control
Homo sapiens [9] = species: Homo sapiens; experiment: Inhibition of NCOA4/RET isoform 9 (unknown origin) expressed in mouse NIH/3T3 cells assessed as reduction in RET phosphorylation at Y905 residue at 1 to 100 nM measured after 2 hrs by Western blot analysis; assay type: cell-based; outline: as §1
[10] = test system: Proto-oncogene tyrosine-protein kinase receptor Ret (Homo sapiens), P07949 [V804L]; experiment: Inhibition of RET isoform 9 V804L mutant (unknown origin) expressed in rat Rat1 assessed as reduction in RET phosphorylation at Y1062 residue at 1 to 100 nM measured after 2 hrs by Western blot analysis; assay type: cell-based; outline: as §1
Mus musculus = experiment: In vivo inhibition of RET isoform 9 C634Y mutant transfected in mouse NIH/3T3 cells implanted BALB/c nu/nu mouse assessed as reduction in SHC phosphorylation in tumor at 1 mg/kg, po administered once daily via gavage for 3 days measured 3 hrs post-last dose by Western blot analysis
[11] = test system: Proto-oncogene tyrosine-protein kinase receptor Ret (Homo sapiens), P07949 [A883F]; experiment: Inhibition of RET isoform 9 A883F mutant (unknown origin) expressed in rat Rat1 assessed as reduction in RET phosphorylation at Y905 residue at 1 to 100 nM measured after 2 hrs by Western blot analysis; assay type: cell-based; outline: as §1
[12] = target: High affinity nerve growth factor receptor (Homo sapiens, UniProt P04629); experiment: Binding affinity to wild-type human partial length TRKA (G475 to G790 residues) expressed in mammalian expression system at 100 nM by Kinomescan method relative to control
[13] = target: Voltage-gated inwardly rectifying potassium channel KCNH2 (Homo sapiens, UniProt Q12809); experiment: Inhibition of human ERG expressed in HEK293 cells by patch clamp assay
[14] = target: Tyrosine-protein kinase FRK (Homo sapiens) (UniProt P42685); experiment: Binding affinity to wild-type human partial length FRK (A215 to F503 residues) expressed in bacterial expression system at 100 nM by Kinomescan method relative to control
Homo sapiens [15] = species: Homo sapiens; experiment: Effect on MAPK phosphorylation in RET deficient human PC9 cells at 1 to 100 nM measured after 2 hrs by western blot analysis

Sequence of Proto-oncogene tyrosine-protein kinase receptor Ret (Homo sapiens), P07949 [V804L] (P07949 whole entry V804L, canonical isoform): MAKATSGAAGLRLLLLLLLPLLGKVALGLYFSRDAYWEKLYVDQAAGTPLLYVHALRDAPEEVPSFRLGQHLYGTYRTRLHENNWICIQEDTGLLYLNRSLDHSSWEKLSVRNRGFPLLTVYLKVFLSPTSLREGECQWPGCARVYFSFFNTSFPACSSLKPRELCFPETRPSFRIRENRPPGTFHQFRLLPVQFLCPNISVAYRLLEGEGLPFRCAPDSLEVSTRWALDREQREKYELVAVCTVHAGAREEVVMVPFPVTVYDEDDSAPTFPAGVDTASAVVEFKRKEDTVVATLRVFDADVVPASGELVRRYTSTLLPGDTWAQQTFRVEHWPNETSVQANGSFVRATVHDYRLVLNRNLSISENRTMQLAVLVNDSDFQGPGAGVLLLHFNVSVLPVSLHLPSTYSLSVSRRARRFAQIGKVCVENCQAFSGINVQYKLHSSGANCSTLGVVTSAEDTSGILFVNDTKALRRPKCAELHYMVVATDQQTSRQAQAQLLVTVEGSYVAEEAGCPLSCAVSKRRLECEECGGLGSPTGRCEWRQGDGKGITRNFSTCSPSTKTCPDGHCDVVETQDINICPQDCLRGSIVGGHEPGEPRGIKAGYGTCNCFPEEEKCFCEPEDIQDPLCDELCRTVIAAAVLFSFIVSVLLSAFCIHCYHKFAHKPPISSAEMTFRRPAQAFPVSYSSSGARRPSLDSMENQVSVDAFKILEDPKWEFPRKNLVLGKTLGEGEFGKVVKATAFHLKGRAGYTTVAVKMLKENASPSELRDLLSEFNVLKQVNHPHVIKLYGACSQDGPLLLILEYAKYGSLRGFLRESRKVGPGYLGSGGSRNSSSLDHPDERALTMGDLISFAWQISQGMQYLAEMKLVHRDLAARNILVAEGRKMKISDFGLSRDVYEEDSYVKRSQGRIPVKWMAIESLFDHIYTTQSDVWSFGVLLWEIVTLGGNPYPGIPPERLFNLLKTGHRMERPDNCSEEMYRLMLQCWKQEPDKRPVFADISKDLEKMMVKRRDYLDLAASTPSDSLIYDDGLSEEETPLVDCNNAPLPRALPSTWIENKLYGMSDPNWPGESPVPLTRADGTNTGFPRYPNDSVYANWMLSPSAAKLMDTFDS
Sequence of MAP kinase-interacting serine/threonine-protein kinase 2 (Homo sapiens) (Q9HBH9 whole entry, looked up, the tested form may be a part, canonical isoform): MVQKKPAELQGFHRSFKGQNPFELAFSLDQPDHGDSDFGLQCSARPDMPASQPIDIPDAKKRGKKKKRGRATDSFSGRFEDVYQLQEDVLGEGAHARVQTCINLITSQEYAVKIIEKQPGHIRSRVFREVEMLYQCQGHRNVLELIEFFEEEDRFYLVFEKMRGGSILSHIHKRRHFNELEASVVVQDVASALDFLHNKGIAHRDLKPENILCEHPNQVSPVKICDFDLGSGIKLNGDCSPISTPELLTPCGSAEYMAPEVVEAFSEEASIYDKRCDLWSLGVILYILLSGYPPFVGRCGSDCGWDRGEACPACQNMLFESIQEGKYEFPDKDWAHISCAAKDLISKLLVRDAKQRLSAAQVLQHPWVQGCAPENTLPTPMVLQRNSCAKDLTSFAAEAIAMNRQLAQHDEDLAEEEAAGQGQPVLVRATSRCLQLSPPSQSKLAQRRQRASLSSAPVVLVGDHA
Sequence of Tyrosine-protein kinase FRK (Homo sapiens) (P42685 whole entry, the tested form may be a part): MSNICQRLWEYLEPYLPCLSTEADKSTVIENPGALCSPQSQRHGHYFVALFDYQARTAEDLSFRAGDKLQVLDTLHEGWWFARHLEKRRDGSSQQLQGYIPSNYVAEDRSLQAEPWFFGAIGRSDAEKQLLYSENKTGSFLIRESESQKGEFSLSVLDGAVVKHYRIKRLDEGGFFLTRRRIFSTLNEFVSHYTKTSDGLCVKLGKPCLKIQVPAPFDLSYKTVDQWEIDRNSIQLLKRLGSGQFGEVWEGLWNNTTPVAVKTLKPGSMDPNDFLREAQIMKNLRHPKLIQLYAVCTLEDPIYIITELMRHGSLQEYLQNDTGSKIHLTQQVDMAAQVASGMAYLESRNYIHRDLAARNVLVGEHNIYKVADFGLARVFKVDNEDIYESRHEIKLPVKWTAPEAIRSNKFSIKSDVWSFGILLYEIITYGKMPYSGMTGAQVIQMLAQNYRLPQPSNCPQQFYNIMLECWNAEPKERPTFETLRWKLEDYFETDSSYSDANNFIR
Sequence of GTPase HRas (Homo sapiens), P01112 [G12V] (P01112 whole entry G12V): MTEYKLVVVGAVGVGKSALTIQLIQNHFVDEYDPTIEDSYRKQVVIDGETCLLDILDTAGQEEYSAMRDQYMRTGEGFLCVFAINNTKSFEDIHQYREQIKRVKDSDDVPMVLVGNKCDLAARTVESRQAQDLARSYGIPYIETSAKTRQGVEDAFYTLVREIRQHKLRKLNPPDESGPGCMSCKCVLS
Sequence of Proto-oncogene tyrosine-protein kinase receptor Ret (Homo sapiens), P07949 [A883F] (P07949 whole entry A883F, the tested form may be a part, canonical isoform): as the sequence (P07949 whole entry V804L, canonical isoform) above, with L804V, A883F counted along it
Sequence of Voltage-gated inwardly rectifying potassium channel KCNH2 (Q12809 whole entry, the tested form may be a part): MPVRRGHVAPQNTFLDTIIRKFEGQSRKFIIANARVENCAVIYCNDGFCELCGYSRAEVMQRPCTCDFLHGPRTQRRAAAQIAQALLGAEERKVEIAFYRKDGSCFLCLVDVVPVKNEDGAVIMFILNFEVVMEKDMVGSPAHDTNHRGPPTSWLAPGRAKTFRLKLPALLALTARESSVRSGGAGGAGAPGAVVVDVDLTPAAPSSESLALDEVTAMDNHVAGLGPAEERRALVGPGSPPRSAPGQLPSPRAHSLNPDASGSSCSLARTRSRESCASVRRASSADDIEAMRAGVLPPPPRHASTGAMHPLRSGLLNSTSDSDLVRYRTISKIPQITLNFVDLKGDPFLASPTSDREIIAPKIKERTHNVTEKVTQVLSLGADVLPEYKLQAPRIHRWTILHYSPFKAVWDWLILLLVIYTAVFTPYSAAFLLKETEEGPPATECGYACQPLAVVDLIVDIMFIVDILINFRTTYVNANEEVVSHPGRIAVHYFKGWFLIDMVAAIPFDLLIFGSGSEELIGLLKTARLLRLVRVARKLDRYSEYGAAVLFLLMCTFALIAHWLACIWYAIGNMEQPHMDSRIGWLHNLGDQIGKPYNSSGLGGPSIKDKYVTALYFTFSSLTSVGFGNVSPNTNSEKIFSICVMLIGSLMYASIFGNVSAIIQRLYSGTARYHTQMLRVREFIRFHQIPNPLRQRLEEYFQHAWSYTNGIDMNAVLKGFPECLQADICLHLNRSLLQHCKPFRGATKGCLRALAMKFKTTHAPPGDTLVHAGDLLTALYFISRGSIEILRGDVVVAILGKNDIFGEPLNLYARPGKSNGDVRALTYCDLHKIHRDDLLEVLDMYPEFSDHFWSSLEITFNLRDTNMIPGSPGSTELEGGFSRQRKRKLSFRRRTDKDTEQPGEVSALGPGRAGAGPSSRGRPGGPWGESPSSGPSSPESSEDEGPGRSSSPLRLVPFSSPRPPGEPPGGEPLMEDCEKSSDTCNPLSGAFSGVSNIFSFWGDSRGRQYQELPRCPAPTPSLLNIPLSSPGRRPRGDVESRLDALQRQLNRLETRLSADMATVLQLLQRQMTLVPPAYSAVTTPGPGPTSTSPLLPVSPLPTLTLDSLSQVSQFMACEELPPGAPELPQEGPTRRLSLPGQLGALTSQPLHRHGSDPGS

For `CC(C)(C)c1cc(NC(=O)Cc2ccc(-n3cnc4cc(-c5ccc(S(C)(=O)=O)cc5)ccc43)cc2)no1`, the Activity [1] was “inactive”, the inhibition [2] was “inactive” and the Activity [3] was “Non-Toxic”. For the same compound, the inhibition (Homo sapiens [4]) was “Active”, the IC50 (BaF3) was over 0.1 µM and the Activity [5] was “Non-Toxic”. For the same compound, the Activity [6] was over 90%, the Activity [7] was “inactive” and the Activity [8] was over 90%. For the same compound, the inhibition (Homo sapiens [9]) was “Active”, the inhibition [10] was “Active” and the inhibition (Mus musculus) was “Active”. For the same compound, the inhibition [11] was “Active”, the Activity [12] was over 90% and the IC50 [13] was 7.57 µM. The Activity [14] was over 90% and the Activity (Homo sapiens [15]) was “inactive”.
